Published values gathered from unrelated publications.
Protocols differ between the studies behind these lines.
Target: Ephrin type-A receptor 5 (EPHA5, Homo sapiens, UniProt P54756)

| Structure (SMILES) | assay | conditions | quantity | result |
| --- | --- | --- | --- | --- |
| Oc1ccc(-c2nc(-c3ccncc3)c(-c3ccc(F)cc3)[nH]2)cc1 | cell-free assay | 0.5 µM | remaining signal | 90.7% |
| Nc1ncnc2occ(-c3ccc(NC(=O)Nc4cc(C(F)(F)F)ccc4F)cc3)c12 | cell-free assay | 20 µM | remaining signal | 0.05% |
| C#Cc1cccc(Nc2ncnc3cc(OCCOC)c(OCCOC)cc23)c1 | cell-free assay | 0.5 µM | remaining signal | 99.1% |
| Cc1ccc(NC(=O)c2ccc(C)c(C(F)(F)F)c2)cc1C#Cc1nn(C2CCC(O)CC2)c2ncnc(N)c12 (stereo not shown) | cell-free assay | 10 µM | remaining signal | -1% |
| CCOCCn1cc(C(=O)Nc2ccc(-n3nc(-c4cccnc4)cc3C(F)(F)F)cn2)ccc1=O | cell-free assay, competition with immobilised ligand | 1 µM | remaining binding | 100% |
| O=C(Nc1cnn(-c2csc(C(=O)NC3COC3)c2)c1)Nc1c(F)cccc1Cl | enzyme activity, inhibitor | 5 µM | remaining activity | 95% |
| CC/C(=N\NC(=O)NCc1cccc(O)c1)c1ccc(O)c(C)c1O | enzyme activity, inhibitor | 0.1 µM | inhibition | -3.3% |
| Cc1ccc(Nc2nccc(N(C)c3ccc4c(C)n(C)nc4c3)n2)cc1S(N)(=O)=O | enzyme activity, inhibitor | 10 µM | inhibition | 70% |
| COc1cc2ncnc(Nc3ccc(Oc4ccccc4)cc3C)c2cc1OC | enzyme activity, inhibitor | 1 µM | inhibition | 5% |
| O=C(Nc1ccc(Oc2ccc(F)cc2)cc1)N1CCc2ncccc2[C@H]1c1ccc(F)cc1 | cell-free assay, competition with immobilised ligand | 1 µM | remaining binding | 100% |
| C=CC(=O)Nc1cc(Nc2nccc(Nc3cc(Cl)c(F)cc3C(C)(C)O)n2)c(OC)cc1N1CC[C@@H](N(C)C)C1 | enzyme activity, inhibitor | 1 µM | inhibition | 17% |
| CC(C)c1ccc(NC(=O)c2cccs2)c(-c2nc3ccccc3[nH]c2=O)c1 | enzyme activity, inhibitor | 1 µM | activity vs control | 112% |
| CNC(=O)c1cc(Oc2ccc(NC(=O)Nc3ccc(Cl)c(C(F)(F)F)c3)cc2)ccn1 | enzyme activity, inhibitor | 0.3 µM | inhibition | 32% |
| COc1cc(-c2cc(-c3ccc(N4CCNCC4)cc3)cnc2C)cc(OC)c1OC | enzyme activity, inhibitor | 1 µM | inhibition | 4% |
| CC(C)(O)[C@H]1CC[C@H](Nc2ccc3ncc(-c4cccc(C(F)(F)F)c4)n3n2)CC1 | enzyme activity, inhibitor | 1 µM | remaining activity | 101% |
| C[C@@H]1CN(c2cc(-c3nn(C)c4ccc(OC5(C)CC5)cc34)ncn2)C[C@H](C)O1 | cell-free assay, competition with immobilised ligand | 1 µM | remaining binding | 100% |
| CCCS(=O)(=O)Nc1ccc(F)c(C(=O)c2c[nH]c3ncc(-c4ccc(Cl)cc4)cc23)c1F | enzyme activity, inhibitor | 1 µM | inhibition | < 20% |
| C[C@H](NC(=O)c1cnc2n1[C@](C)(Cc1ccc(C#N)cc1)C(=O)N2c1cc(Cl)c(F)c(Cl)c1)C(=O)NC1(c2ccccn2)CC1 | cell-free assay, competition with immobilised ligand | 1 µM | remaining binding | 100% |
| O=C1Nc2ccc(Cl)cc2C1=Cc1cc(Cl)c(O)c(Cl)c1 | cell-free assay | 0.5 µM | remaining signal | 99.4% |
| Cn1cc(Cl)c2c(Oc3c(F)cc(Nc4cc(Cl)nc(N)n4)cc3F)ccnc21 | cell-free assay, competition with immobilised ligand | 0.1 µM | remaining binding | 100% |
| CCN(CC)CCNC(=O)c1c(C)[nH]c(/C=C2\C(=O)Nc3ccc(F)cc32)c1C | enzyme activity, inhibitor | 10 µM | inhibition | 58% |
| CS(=O)(=O)NCC[C@H](NC(=O)c1cncc2c1cnn2-c1ccc(F)cc1)c1ccnc(S(C)(=O)=O)c1 | cell-free assay, competition with immobilised ligand | 1 µM | remaining binding | 100% |
| CC(C)(C)c1nc2c(s1)c1nc(N)ncc1c1ccc(NS(=O)(=O)c3c(F)cccc3F)c(F)c12 | enzyme activity, inhibitor, radiometric | 1 µM | remaining activity | 109% |
| CC(=O)N1CCC(c2ccc(C(=O)NC3=NCCN3)cc2C(F)(F)F)CC1 | cell-free assay, competition with immobilised ligand | 1 µM | remaining binding | 100% |
| Cc1ccc(C(=O)NCc2ccsc2)cc1C#Cc1cn(C(C)C)c2ncnc(N)c12 | enzyme activity, inhibitor | 1 µM | activity vs control | 1% |
